Results on eight molecules are retold here after ChEMBL document CHEMBL1123266, “Antibacterial activity of phosphono dipeptides related to alafosfalin” (J Med Chem, 1986).

For test [1], the system named is Staphylococcus aureus. The test can be described thus: Concentration (IC50) to inhibit the growth of Staphylococcus aureus. Format: functional, organism-based. In a few lines:
(§1)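 Broth dilution in a defined liquid peptide medium lacking antagonists of small peptide mimetics. Inocula were overnight cultures grown in this medium at 37 °C and diluted to about 4 × 10^6 cfu/mL. Compound was tested as a doubling dilution series, final 0.065–512 μg/mL, incubated overnight at 37 °C. Turbidity was read, and IC50 is the concentration reducing 24-h growth to 50% of control.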

Test [2] has as its system Escherichia coli. The test can be described thus: Minimum inhibitory concentration (MIC) to control the growth of Escherichia coli strain PCM 2057. The test is classed as functional. The method, boiled down: (§2)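 Doubling dilutions of compound were made in a defined liquid peptide medium free of peptide-mimetic antagonists, final 0.065–512 μg/mL. The inoculum was an overnight 37 °C culture diluted to about 4 × 10^6 cfu/mL, incubated overnight at 37 °C. Non-turbid samples were subcultured (0.1 mL) onto solid peptide-medium agar and incubated overnight at 37 °C to assign MIC.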

In test [3] the test system is Enterococcus faecalis. The test can be described thus: Concentration (IC50) to inhibit the growth of Streptococcus faecalis. Format: functional, organism-based. The method, boiled down:
as §1

Test [4] concerns Bacillus subtilis. The test can be described thus: Minimum inhibitory concentration (MIC) to control the growth of Bacillus subtilis strain PCM 1949. The test is classed as functional. The method, boiled down: as §2
Test [5] concerns Staphylococcus aureus. The test can be described thus: Minimum inhibitory concentration (MIC) to control the growth of Staphylococcus aureus strain PCM 2054. The test is classed as functional. The method, boiled down: as §2
Test [6] deals with Klebsiella aerogenes. The test can be described thus: Concentration (IC50) to inhibit the growth of Klebsiella aerogenes. The test is classed as functional, organism-based. The method, boiled down: as §1
Test [7] concerns Bacillus subtilis. Put plainly: Concentration (IC50) to inhibit the growth of Bacillus subtilis. The test is classed as functional, organism-based. In a few lines:
as §1

In test [8] the test system is Klebsiella aerogenes. Put plainly: Minimum inhibitory concentration (MIC) to control the growth of Klebsiella aerogenes strain PCM 2063. Format: functional. In a few lines: as §2
For test [9], the system named is Serratia marcescens. Put plainly: Minimum inhibitory concentration (MIC) to control the growth of Serratia marcescens strain PCM 549. The test is classed as functional. The method, boiled down:
as §2

Test [10] relates to Escherichia coli. The test can be described thus: Concentration (IC50) to inhibit the growth of Escherichia coli. Format: functional, organism-based. In a few lines: as §1
Test [11] deals with Enterococcus faecalis. The test can be described thus: Minimum inhibitory concentration (MIC) to control the growth of Streptococcus faecalis strain PCM 896. The test is classed as functional. In a few lines: as §2
Test [12] deals with Serratia marcescens. Put plainly: Concentration (IC50) to inhibit the growth of Serratia marcescens. Format: functional, organism-based. In a few lines:
as §1

Converted amounts (≈) assume the structure as drawn.

A word on the IC50: it is the concentration at which inhibition is half-maximal. The low end stands for inhibition by little substance, the high end for a need for much substance. In general, MIC refers to the lowest concentration that inhibits growth of the organism.

With `CC(N)C(=O)NC(C12CC3CC(CC(C3)C1)C2)P(=O)(O)O` (stereo not given), the IC50 in the test with Staphylococcus aureus [1], in the test on Enterococcus faecalis [3], in the test on Klebsiella aerogenes [6], in the test on Bacillus subtilis [7], with Escherichia coli [10] and with Serratia marcescens [12] was greater than 512 µg/mL in each case. For the same molecule, the MIC against Escherichia coli [2], in the test on Bacillus subtilis [4], against Staphylococcus aureus [5], in the test with Klebsiella aerogenes [8], with Serratia marcescens [9] and in the test with Enterococcus faecalis [11] was greater than 512 µg/mL in each case.

`CC(C)CC(N)C(=O)NC(CCC(=O)O)P(=O)(O)O` (stereo not given): the IC50 with Staphylococcus aureus [1] was 128 µg/mL (≈ 432 µM); with Enterococcus faecalis [3] it was 32 µg/mL (≈ 108 µM); in the test with Klebsiella aerogenes [6], 22 µg/mL (≈ 74.3 µM); in the test on Bacillus subtilis [7], 14 µg/mL (≈ 47.3 µM); with Escherichia coli [10], 18 µg/mL (≈ 60.8 µM); in the test with Serratia marcescens [12], 16 µg/mL (≈ 54 µM). In addition, the minimal inhibitory concentration (MIC) is 128 µg/mL (≈ 432 µM) in the test with Escherichia coli [2]; 128 µg/mL (≈ 432 µM) in the test with Bacillus subtilis [4]; greater than 512 µg/mL in the test with Staphylococcus aureus [5]; 128 µg/mL (≈ 432 µM) against Klebsiella aerogenes [8]; greater than 512 µg/mL in the test with Serratia marcescens [9]; greater than 512 µg/mL against Enterococcus faecalis [11].

For the molecule `CC(N)C(=O)NC(C(C)C)P(=O)(O)O` (stereo not given), the IC50 was 6.8 µg/mL (≈ 30.3 µM) in the test with Staphylococcus aureus [1]; 0.09 µg/mL (≈ 0.401 µM) in the test on Enterococcus faecalis [3]; greater than 512 µg/mL in the test with Klebsiella aerogenes [6]; greater than 512 µg/mL in the test on Bacillus subtilis [7]; greater than 512 µg/mL in the test on Escherichia coli [10]; greater than 512 µg/mL with Serratia marcescens [12]. Besides, the MIC against Escherichia coli [2], in the test on Bacillus subtilis [4], against Staphylococcus aureus [5], with Klebsiella aerogenes [8], in the test with Serratia marcescens [9] and in the test with Enterococcus faecalis [11] was greater than 512 µg/mL in each case.

For the molecule `CC(C)CC(N)C(=O)NC(C12CC3CC(CC(C3)C1)C2)P(=O)(O)O` (stereo not given), the IC50 in the test on Staphylococcus aureus [1], in the test on Enterococcus faecalis [3], in the test with Klebsiella aerogenes [6], in the test with Bacillus subtilis [7], with Escherichia coli [10] and with Serratia marcescens [12] was greater than 512 µg/mL each time. In addition, the MIC against Escherichia coli [2], against Bacillus subtilis [4], against Staphylococcus aureus [5], against Klebsiella aerogenes [8], in the test with Serratia marcescens [9] and in the test on Enterococcus faecalis [11] was greater than 512 µg/mL each time.

Regarding `CC(N)C(=O)NC(CCC(=O)O)P(=O)(O)O` (stereo not given), the IC50 was 1.8 µg/mL (≈ 7.08 µM) in the test on Staphylococcus aureus [1]; 32 µg/mL (≈ 126 µM) in the test with Enterococcus faecalis [3]; 4.8 µg/mL (≈ 18.9 µM) with Klebsiella aerogenes [6]; 14 µg/mL (≈ 55.1 µM) with Bacillus subtilis [7]; 5.6 µg/mL (≈ 22 µM) in the test with Escherichia coli [10]; 0.065 µg/mL (≈ 0.256 µM) with Serratia marcescens [12]. Further, the MIC in the test with Escherichia coli [2] was 64 µg/mL (≈ 252 µM); in the test with Bacillus subtilis [4], 16 µg/mL (≈ 62.9 µM); with Staphylococcus aureus [5], 256 µg/mL (≈ 1010 µM); against Klebsiella aerogenes [8], 128 µg/mL (≈ 504 µM); in the test with Serratia marcescens [9] it was greater than 512 µg/mL; against Enterococcus faecalis [11], greater than 512 µg/mL.

In the case of `COc1ccc(CC(NC(=O)C(N)CC(C)C)P(=O)(O)O)cc1OC` (stereo not given), the IC50 with Staphylococcus aureus [1], with Enterococcus faecalis [3], in the test on Klebsiella aerogenes [6], in the test on Bacillus subtilis [7], in the test with Escherichia coli [10] and in the test with Serratia marcescens [12] was greater than 512 µg/mL in each case. Besides, the MIC with Escherichia coli [2], in the test with Bacillus subtilis [4], with Staphylococcus aureus [5], against Klebsiella aerogenes [8], in the test on Serratia marcescens [9] and in the test with Enterococcus faecalis [11] was greater than 512 µg/mL in each case.

Consider `CC(N)C(=O)NC(C)(C)P(=O)(O)O` (stereo not given), for which the IC50 in the test on Staphylococcus aureus [1] came out at 282 µg/mL (≈ 1340 µM); in the test with Enterococcus faecalis [3], 19 µg/mL (≈ 90.4 µM); in the test on Klebsiella aerogenes [6], 512 µg/mL (≈ 2440 µM); in the test on Bacillus subtilis [7], 16 µg/mL (≈ 76.1 µM); with Escherichia coli [10] it was 5.6 µg/mL (≈ 26.6 µM); with Serratia marcescens [12], 48 µg/mL (≈ 228 µM). Also, the MIC against Escherichia coli [2] was 64 µg/mL (≈ 305 µM); in the test with Staphylococcus aureus [5] it was 256 µg/mL (≈ 1220 µM); in the test with Klebsiella aerogenes [8], 256 µg/mL (≈ 1220 µM); against Serratia marcescens [9] it was greater than 512 µg/mL; against Enterococcus faecalis [11] it was 8 µg/mL (≈ 38.1 µM).

For the molecule `CC(C)CC(N)C(=O)NC(C1CCCC1)P(=O)(O)O` (stereo not given), the IC50 in the test on Staphylococcus aureus [1] was 6 µg/mL (≈ 20.5 µM); with Enterococcus faecalis [3], greater than 512 µg/mL; with Klebsiella aerogenes [6], greater than 512 µg/mL; with Bacillus subtilis [7], 435 µg/mL (≈ 1490 µM); with Escherichia coli [10], greater than 512 µg/mL; in the test with Serratia marcescens [12], 64 µg/mL (≈ 219 µM). The MIC in the test on Escherichia coli [2] was greater than 512 µg/mL; against Bacillus subtilis [4], greater than 512 µg/mL; in the test with Staphylococcus aureus [5], greater than 512 µg/mL; with Klebsiella aerogenes [8] it was greater than 512 µg/mL; against Serratia marcescens [9], 128 µg/mL (≈ 438 µM); against Enterococcus faecalis [11] it was greater than 512 µg/mL.
